KDM4C inh = inhibitors of GASC-1 (KDM4C) histone demethylase, primary screen, biochemical, single concentration HTS. GST-KDM4C 2-372, H3K9me3 peptide, LANCE TR-FRET. 96,000 compounds, 0.15% hits. inhibition, % at 12.5 µM;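 active = mean replicate inhibition above about 25%, with at least 55% of replicates also reaching it, limit read from the data, passing the limit was not always enough; inconclusive = only one of those two conditions met; inactive = neither condition met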
Target sequence (Q9H3R0 2-372 limits assumed): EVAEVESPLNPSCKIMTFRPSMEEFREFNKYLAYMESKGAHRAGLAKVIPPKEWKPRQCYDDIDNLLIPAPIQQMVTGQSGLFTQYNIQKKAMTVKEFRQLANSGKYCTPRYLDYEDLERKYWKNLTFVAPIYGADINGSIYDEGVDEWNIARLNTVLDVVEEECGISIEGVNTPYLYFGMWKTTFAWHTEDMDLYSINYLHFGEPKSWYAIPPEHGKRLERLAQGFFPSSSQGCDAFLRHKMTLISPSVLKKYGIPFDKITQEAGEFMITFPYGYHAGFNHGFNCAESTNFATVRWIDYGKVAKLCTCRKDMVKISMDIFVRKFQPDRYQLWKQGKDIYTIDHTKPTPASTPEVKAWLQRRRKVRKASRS
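Test system: N-terminal GST-fused human GASC-1 (KDM4C) fragment, residues 2-372; quantity: GASC-1 enzyme at 10 nM final in reaction; dosing: single dose; schedule: 30 min demethylation and 1 h detection at room temperature; signal: LANCE TR-FRET, excitation 340 nm, emissions 618 and 671 nm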
IDH1 mut inh = inhibitors of IDH1 R132H reductase, primary screen, biochemical, plate reader, single point | Isocitrate dehydrogenase [NADP] cytoplasmic (Homo sapiens), O75874 | diaphorase/resazurin fluorescence, 60 min | inhibition, % at 10 µM | 70,000 compounds, 0.18% hits | AID 624101, 2012; in the data active = inhibition above about 34%; inconclusive = no clear call, values can overlap the other calls; inactive = below about 11%
Target sequence (O75874 whole entry R132H): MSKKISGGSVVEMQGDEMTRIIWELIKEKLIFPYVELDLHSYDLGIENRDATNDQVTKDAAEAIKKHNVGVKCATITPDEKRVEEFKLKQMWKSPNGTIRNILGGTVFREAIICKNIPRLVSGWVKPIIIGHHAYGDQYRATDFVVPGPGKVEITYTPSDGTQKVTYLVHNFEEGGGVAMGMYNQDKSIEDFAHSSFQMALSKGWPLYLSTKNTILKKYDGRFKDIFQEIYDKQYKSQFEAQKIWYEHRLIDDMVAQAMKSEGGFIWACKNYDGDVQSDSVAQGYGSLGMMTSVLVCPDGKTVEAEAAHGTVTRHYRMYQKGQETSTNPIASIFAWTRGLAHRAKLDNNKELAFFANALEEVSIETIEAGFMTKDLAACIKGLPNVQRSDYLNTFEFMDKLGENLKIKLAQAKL
T cruzi growth-1 = T. cruzi intracellular proliferation inhibitors, primary screen, cell-based, beta-gal Tulahuen parasites, NIH3T3 host, luminescence | AID 624255, 2012 | 77,000 compounds, 5.9% hits | inhibition, % at 8.34 µM | T. cruzi beta-gal in NIH3T3, GalScreen luminescence, 90 h;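 active = mean inhibition above about 93%, with at least 55% of replicates each passing it, limit read from the data, passing the limit was not always enough; inconclusive = only one of those two conditions holds; inactive = neither condition holds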
T cruzi growth-2 = T. cruzi intracellular proliferation inhibitors, confirmation, cell-based, NIH3T3 host, beta-gal parasite, luminescence, cherry-pick; inhibition, % at 8.35 µM; shares compounds with T cruzi growth-1; 5,600 compounds, 72% hits; T. cruzi beta-gal in NIH3T3, GalScreen luminescence, 90 h; AID 651739, 2012;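 active = mean replicate inhibition above about 95% and at least 55% of replicates individually reaching it, limit read from the data; inconclusive = only one of the two criteria is met; inactive = neither criterion is met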
T cruzi growth-3 = inhibitors of intracellular T. cruzi replication, confirmation, NIH3T3 host cells, beta-gal parasites, cherry-pick, set 2; shares compounds with T cruzi growth-1; T. cruzi beta-gal in NIH3T3, GalScreen luminescence, 90 h; inhibition, % at 2.09 µM; 5,600 compounds, 21% hits; AID 651740, 2012;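 active = mean inhibition above about 95%, with at least 55% of replicates also reaching it, limit read from the data; inconclusive = meets just one of the two conditions; inactive = meets neither condition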
3T3 cytotox = cytotoxicity in mouse NIH/3T3 fibroblasts, confirmation, cytotoxicity control for T. cruzi proliferation inhibitor project, cell-based, cherry-pick, single point; shares compounds with T cruzi growth-1; NIH/3T3 viability, CellTiter-Glo ATP luminescence, 90 h; cytotoxicity (signal decrease), % at 8.35 µM; 5,600 compounds, 14% hits; AID 651742, 2012;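 active = mean signal decrease across replicates above about 35% based on untreated-well scatter, with enough replicates individually passing, limit read from the data; inconclusive = no rule stated though some were filed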
NIH3T3 tox 2 = NIH/3T3 fibroblast cytotoxicity, confirmation, cytotoxicity control, cell-based, cherry-pick, single point, set 2; AID 651744, 2012; shares compounds with T cruzi growth-1; inhibition, % at 24.9 µM; 5,600 compounds, 56% hits; NIH/3T3 viability, CellTiter-Glo ATP luminescence, 90 h;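 active = mean loss of cell viability signal at or above a set limit, and enough replicates individually reaching it; inconclusive = meets only the mean limit or only the replicate share; inactive = meets neither condition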
Of the large screens only hits and unclear results are named; the others gave an inactive call (follow-up assays come after a bar, where shown). This excerpt belongs to a sample that is enriched for hits.

CC1CCCC2=CC(OC2=O)C(C)(C)CCC1=O (stereo unspecified)	none (no result: KDM4C inh, T cruzi growth-1)
COc1ccccc1NC(=O)N[C@@H]1CC[C@@H](CCn2cc(-c3ccccc3OC)nn2)O[C@H]1CO	none
COCC#Cc1ccc2c(c1)O[C@H](CN(C)Cc1cncnc1)[C@H](C)CN([C@H](C)CO)S2(=O)=O	none
COc1ccccc1S(=O)(=O)N[C@H]1CC[C@@H](CC(=O)NCc2cc(F)cc(F)c2)O[C@@H]1CO	none (no result: IDH1 mut inh, T cruzi growth-1)
O=C(CN1C(=O)c2ccccc2S1(=O)=O)Nc1ccccc1C(=O)N1CCCC1	none (no result: KDM4C inh, T cruzi growth-1)
CNC[C@@H]1OCCCC[C@H](C)Oc2ccc(NC(=O)NC3CCCCC3)cc2C(=O)N([C@@H](C)CO)C[C@@H]1C	T cruzi growth-1 111 | T cruzi growth-2 inactive | T cruzi growth-3 inactive | 3T3 cytotox inactive | NIH3T3 tox 2 inactive
Cc1ccc(OCCCCSc2nc(C)cc(=O)[nH]2)c(C)c1	none (no result: KDM4C inh, T cruzi growth-1)
C[C@@H]1CCCCO[C@@H](CN(C)S(=O)(=O)c2ccc(Cl)cc2)[C@@H](C)CN([C@@H](C)CO)C(=O)c2cc(NS(=O)(=O)c3ccc(Cl)cc3)ccc2O1	none (no result: IDH1 mut inh)
O=C(Nc1ccc(F)cc1)N[C@H]1CC[C@@H](CCn2cc(-c3ccccc3F)nn2)O[C@@H]1CO	none (no result: T cruzi growth-1)
COc1cc(CNC23CC4CC(CC(C4)C2)C3)ccc1OCC(N)=O	none (no result: KDM4C inh, T cruzi growth-1)
CN1c2ccc(-c3cccc(F)c3)cc2[C@H]2[C@H](CCN2C(=O)C2CCC2)[C@H]1CO	none (no result: IDH1 mut inh, T cruzi growth-1)
C[C@@H]1CN([C@H](C)CO)S(=O)(=O)c2ccc(-c3ccncc3)cc2O[C@@H]1CN(C)C(=O)c1ccc2c(c1)OCO2	none
O=C(CN1CCOCC1)N1CCCCN2[C@@H](CO)[C@@H](c3ccc(-c4ccccc4)cc3)[C@@H]2C1	T cruzi growth-1 91.2 (no result: IDH1 mut inh) | T cruzi growth-2 inactive | T cruzi growth-3 inactive | 3T3 cytotox inactive | NIH3T3 tox 2 inactive
C[C@@H]1CN([C@@H](C)CO)C(=O)Cc2cc(NC(=O)C3CC3)ccc2O[C@H]1CN(C)Cc1ccc(-c2ccccc2)cc1	T cruzi growth-1 114 | T cruzi growth-2 102 | T cruzi growth-3 inactive | 3T3 cytotox inactive | NIH3T3 tox 2 103
Cc1cccc(OCC(=O)Nc2cccc(-c3nc4cc(C)ccc4o3)c2)c1	none (no result: KDM4C inh, T cruzi growth-1)
C[C@@H]1CCCCO[C@@H](CN(C)Cc2ccc(Cl)c(Cl)c2)[C@@H](C)CN([C@H](C)CO)C(=O)c2cc(NC(=O)CCC(F)(F)F)ccc2O1	T cruzi growth-1 inconclusive (no result: KDM4C inh, IDH1 mut inh) | T cruzi growth-2 107.9 | T cruzi growth-3 inactive | 3T3 cytotox inactive | NIH3T3 tox 2 inactive
CCc1ccc(OCC(=O)Nc2sc3c(c2C(=O)OC)CCC3)c(Br)c1	none (no result: KDM4C inh, T cruzi growth-1)
CNc1cc2ncnc(Nc3cccc(Br)c3)c2cc1N	none (no result: KDM4C inh, T cruzi growth-1)
CC(=O)Nc1cccc(NC(=O)CSc2ccccc2[N+](=O)[O-])c1	none (no result: KDM4C inh, T cruzi growth-1)
O=C(CN1CCOCC1)N1CCCCN2[C@H](CO)[C@H](c3ccc(/C=C/c4ccccc4)cc3)[C@@H]2C1	T cruzi growth-1 106.2 (no result: IDH1 mut inh) | T cruzi growth-2 107.5 | T cruzi growth-3 inactive | 3T3 cytotox 40.5 | NIH3T3 tox 2 41.5
C[C@H]1CCCCO[C@H](CN(C)C(=O)Nc2ccc(C(F)(F)F)cc2)[C@@H](C)CN([C@@H](C)CO)C(=O)c2cc(NC(=O)Cc3ccccc3)ccc2O1	T cruzi growth-1 inconclusive | T cruzi growth-2 101 | T cruzi growth-3 113 | 3T3 cytotox inactive | NIH3T3 tox 2 inactive
C[C@@H]1CN([C@H](C)CO)S(=O)(=O)c2ccc(-c3ccncc3)cc2O[C@@H]1CN(C)Cc1ccccn1	none (no result: IDH1 mut inh)
CN(CCCC(=O)O)c1nc(-c2ccc(F)cc2)cs1	none (no result: KDM4C inh, T cruzi growth-1)
C[C@@H]1CN([C@@H](C)CO)S(=O)(=O)c2ccc(C#Cc3ccccc3F)cc2O[C@H]1CN(C)CC1CCOCC1	none (no result: IDH1 mut inh, T cruzi growth-1)
O=C(CCn1c(=S)[nH]c2c(sc3ccccc32)c1=O)NC1CCCCC1	none (no result: KDM4C inh, T cruzi growth-1)
CNC[C@H]1OCCCC[C@H](C)Oc2ccc(NC(=O)c3ccccc3)cc2C(=O)N([C@H](C)CO)C[C@@H]1C	T cruzi growth-1 inconclusive (no result: IDH1 mut inh) | T cruzi growth-2 99 | T cruzi growth-3 inactive | 3T3 cytotox inactive | NIH3T3 tox 2 inactive
C[C@H](CO)N1C[C@H](C)[C@H](CN(C)C(=O)NC2CCCCC2)Oc2ncc(C#Cc3cccc(F)c3)cc2C1=O	none (no result: IDH1 mut inh)
C[C@H](CO)N1C[C@H](C)[C@H](CN(C)S(=O)(=O)c2ccc(F)cc2)Oc2cc(Br)ccc2S1(=O)=O	T cruzi growth-1 97.6 | T cruzi growth-2 99.7 | T cruzi growth-3 inactive | 3T3 cytotox inactive | NIH3T3 tox 2 65.0
COc1ccccc1-c1ccc2c(c1)O[C@H](CN(C)S(=O)(=O)c1ccccc1)[C@H](C)CN([C@H](C)CO)S2(=O)=O	T cruzi growth-1 95.0 (no result: KDM4C inh, IDH1 mut inh) | T cruzi growth-2 104.6 | T cruzi growth-3 inactive | 3T3 cytotox inactive | NIH3T3 tox 2 36.7
CO[C@H](CN(C)C(=O)Nc1ccc(Cl)cc1)[C@@H](C)CN(Cc1ccccc1Cl)[C@@H](C)CO	T cruzi growth-1 inconclusive | T cruzi growth-2 109 | T cruzi growth-3 inactive | 3T3 cytotox inactive | NIH3T3 tox 2 40
C[C@@H]1CN([C@H](C)CO)C(=O)c2cc(NC(=O)Nc3cccc4ccccc34)ccc2O[C@@H](C)CCCCO[C@@H]1CN(C)C(=O)C1CCCCC1	none (no result: IDH1 mut inh)
C/C=C/c1ccc([C@H]2[C@@H](CO)N3CCCCN(C(=O)Nc4ccc(F)cc4)C[C@@H]23)cc1	none (no result: IDH1 mut inh)
Cc1nc2ccccc2nc1CSc1nc2ccccc2s1	none (no result: KDM4C inh, T cruzi growth-1)
